Experimental data collected from several papers.
Compare with care: the assays were run in different laboratories.
Target: Mitogen-activated protein kinase kinase kinase kinase 5 (MAP4K5, Homo sapiens, UniProt Q9Y4K4)

`c1cnn2ncc(-c3ccnc(N4CCC45COC5)n3)c2c1` has a remaining binding of 94% (binding; 1 µM).
`FC(F)(F)Oc1cccc(-c2cnc3ccc(-c4ccncc4)nn23)c1` gave a remaining binding of 77% (cell-free assay, competition with immobilised ligand; 5 µM).
The remaining binding of `CN(C)c1nccc(-c2cnn3ncccc23)n1` is reported as 88% (binding; 1 µM).
`O=c1nc(-c2ccccn2)sc2ccccc12` has a remaining binding of 100% (binding, competition with immobilised ligand; 1 µM).
`COc1cnc(Nc2cccc(S(N)(=O)=O)c2)nc1N1CCN(c2ccccc2)C(=O)C1` gave a remaining binding of 100% (binding, competition with immobilised ligand; 1 µM).
The remaining binding of `O=C(NCC1CCOCC1)c1n[nH]cc1NC(=O)c1c(F)cccc1F` is reported as 89% (binding, competition with immobilised ligand; 1 µM).
The remaining binding of `C[C@@H](c1ccc(-n2cnc3c(N)ncnc32)cc1)N1CCc2nn(C)c(Cc3ccccc3)c2C1=O` is reported as 87% (binding, competition with immobilised ligand; 0.1 µM).
With `N[C@H]1CCN(c2nccc(-c3cnn4ncccc34)n2)C1` the remaining binding was 100% (binding; 1 µM).
For `CNC(=O)c1ccc(Nc2ncc(C(F)(F)F)c(NCc3nccnc3N(C)S(C)(=O)=O)n2)cc1`, the remaining binding was 100% (cell-free assay, competition with immobilised ligand; 0.1 µM).
`CC1CCCN1c1nccc(-c2cnn3ncccc23)n1` (centres unmarked) has a remaining binding of 100% (binding; 1 µM).
For `CN(c1ccnc(CNc2nc(Nc3ccc4c(c3)CC(=O)N4)ncc2C(F)(F)F)n1)S(C)(=O)=O`, the remaining binding was 72% (cell-free assay, competition with immobilised ligand; 1 µM).
For `O=C(NCCCN1CCOCC1)c1ccc(Nc2ncc(Cl)c(-c3ccc(Cl)s3)n2)cc1`, the remaining binding was 63% (binding, competition with immobilised ligand; 1 µM).
For `O=C(O)[C@@H]1[C@@H](Cn2nnc3ccccc3c2=O)CC[C@H]1C(=O)c1ccc(OCCC2CCOCC2)cc1`, the remaining binding was 100% (cell-free assay, competition with immobilised ligand; 1 µM).
`O=C(c1ccc(Nc2ncc(Cl)c(-c3ccc(Cl)s3)n2)cc1)N1CCC(N2CCCC2)CC1` has a remaining binding of 45% (binding, competition with immobilised ligand; 1 µM).
For `CC(=O)c1c(NS(C)(=O)=O)c2cc(-c3ccc(Cl)cc3)c(-c3ccc(Cl)cc3Cl)nc2n(C)c1=O`, the remaining binding was 100% (cell-free assay, competition with immobilised ligand; 1 µM).
For `C[C@@H]1CCN(c2nccc(-c3cnn4ncccc34)n2)C1`, the remaining binding was 93% (binding; 1 µM).
With `CCS(=O)(=O)c1cc2cc(C[C@](O)(CC(C)(C)c3ccc(F)cc3C(N)=O)C(F)(F)F)[nH]c2cn1` the remaining binding was 100% (cell-free assay, competition with immobilised ligand; 1 µM).
With `c1cncc(-c2cccc(Nc3nccc(NC4CCCCC4)n3)c2)c1` the remaining binding was 91% (binding, competition with immobilised ligand; 10 µM).
For `Cc1cnn2ncc(-c3ccnc(N(C)C)n3)c2c1`, the remaining binding was 67% (binding; 1 µM).
With `COc1cnc(Nc2cccc(S(N)(=O)=O)c2)nc1N1CCN(c2ccccc2)CC1` the remaining binding was 100% (binding, competition with immobilised ligand; 1 µM).
